The source of these data is ChEMBL document CHEMBL4513216, “Probing the Open Global Health Chemical Diversity Library for Multistage-Active Starting Points for Next-Generation Antimalarials” (ACS Infect Dis, 2020).

The nature of this series: Toxicity liver stage against HepG2, at 10uM. The format is cell-based. Also on record: test concentration 10 uM, cell line HepG2-A16-CD81EGFP. The settings on record: human, HepG2-A16-CD81EGFP cells; read-out: INHIBITION
In short, it runs like this: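 Uninfected HepG2-A16-CD81EGFP cells, 3 × 10^3 per well, 1536-well, plated on prespotted compound at 10 μM final, parasite-free screening media added to match infected plates; puromycin 10 μM positive, DMSO 0.5% negative; run in parallel with 48 h PbLuc assay at 37 °C, 5% CO2; viability by CellTiter-Glo luminescence, normalized to controls.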
Take `CN(Cc1ccccc1)C(=O)[C@@H]1Cc2[nH]cnc2CN1C`: the cytotoxicity at 10 µM was -3.92%.
Under `CC[C@H]1CN2CC[C@H]1C[C@@H]2CNC(=O)Nc1ccc(Br)cc1` stands 1.08%; under `COCC(=O)N1CCN2C(=O)OC[C@H]2C1`, 1.82%; under `CCc1nc(-c2ccc(NC(=O)N3CCCC3)cc2)no1`, 5.03%.
For `COCCn1ccc(=O)c(OCC(=O)Nc2ccc(Br)cc2)c1C`, the cytotoxicity at 10 µM was 0.185%.
On to `O=C(c1nnn(-c2ccc(C(F)(F)F)cc2)n1)N1CCC(O)CC1`, for which the cytotoxicity at 10 µM is -4.52%.
`CCN(C)C(=O)c1ccc2c(c1)C(c1nc[nH]n1)CN2S(C)(=O)=O` (configuration not stated): the cytotoxicity at 10 µM was -137%.
Under `CO[C@H]1CN(S(=O)(=O)c2cn(C)cn2)[C@@H]2CCCO[C@H]12` stands -132%; under `NC(=O)c1nc(COc2ccc3c(c2)OCO3)no1`, 8.55%.
As for `CC(C)[C@H](NC(=O)NC1CCS(=O)(=O)C1)C(=O)NCc1ccccc1Cl` (some centres not stated), the cytotoxicity at 10 µM was determined as 5.91%.
Under `CC(C)n1ncc2c1NC(=O)CC21C(=O)Nc2c(Cl)cccc21` (configuration not stated) stands -1.58%; under `CCOC(=O)C1CCN(c2nccc(-n3nc(C)cc3C)n2)CC1`, -8.99%.
As to `COC(=O)CCn1ccc(=O)c2cc(OC)ccc21`, the cytotoxicity at 10 µM was 3.88%.
Turning to `CCn1nnnc1-c1cccc(NC(=O)COC2CCCC2)c1`, the cytotoxicity at 10 µM is -0.47%.
Under `CS(=O)(=O)CCn1ccc(NCc2ccc(C#N)cc2)n1` stands 6.56%; under `Cc1cccc(N2CCN(C(=O)CNCCn3cccn3)CC2)c1`, -6.16%.
Next, `CNS(=O)(=O)c1c(C)sc2ccccc12`: 4.18%; `NC(=O)C1CCN(C(=O)NC(Cc2ccccc2)C(F)(F)F)CC1` (configuration not stated): -7.72%.
Take `Cc1nc(C(NC(=O)CN(C)C(C)C)c2ccccc2F)no1` (configuration not stated): the cytotoxicity at 10 µM is -2.64%.
On to `CN(Cc1nc2ccccc2[nH]1)C(=O)CN(C)c1ccccc1`, for which the cytotoxicity at 10 µM was -2.46%.
For the compound `COc1ccc2c(c1)CCCC2CC(=O)NCC(=O)O` (configuration not stated), the cytotoxicity at 10 µM is -4.31%.
Next, `CC(C)C(C)N(C)Cc1nnc(-c2ccc(Br)s2)o1` (configuration not stated): -1.65%.
Next, `COc1cc2nc(C)sc2cc1NC(=O)CN(C)C(C)C`: -3.93%; `Cc1nn(-c2ccccc2)c(C)c1CC(=O)NC1CC(=O)N(C)C1` (configuration not stated): 6.08%; `COc1ccc(C)cc1CN1CCN(Cc2nccn2C)C(C)C1` (configuration not stated): 1.43%.
Regarding `COc1cc(CNC2CCCN(c3cccnn3)C2)cc2c1OCO2` (configuration not stated), the cytotoxicity at 10 µM is -2.22%.
On to `Cc1cc(CNC(=O)NCC(O)c2cccc(C(F)(F)F)c2)no1` (configuration not stated), for which the cytotoxicity at 10 µM was -6.79%.
Under `CNC(=O)CN(C)C1CCN(c2ccc(Cl)cc2)CC1` stands -1.15%; under `Cc1cccc(N(CC(=O)N2CCCCC2)C(=O)C2CCCO2)c1` (configuration not stated), -1.52%.
Under `Cc1sc(-c2ccco2)nc1C(=O)NCC1CCOC1` (configuration not stated) stands -6.71%; under `CNS(=O)(=O)Cc1ccccc1CNc1ccc(C#N)cn1`, -6.45%.
`COc1ccccc1CN1CCN(CCN2CCOC2=O)CC1`: the cytotoxicity at 10 µM was -11.2%.
Under `CCC(C)NC(=O)c1cccc(CNC(=O)CC(F)(F)F)c1` (configuration not stated) stands 6.99%; under `CCNS(=O)(=O)C1CCN(C(=O)c2ccc(F)cc2)C1` (configuration not stated), 7.98%; under `CNC(=O)Cc1ccccc1NC(=O)NCc1ccc(SC)cc1`, -1.88%.
`CCC(CC)N(C)S(=O)(=O)c1ccc(CCNC(C)=O)s1`: the cytotoxicity at 10 µM is -3.45%.
Under `Cc1cc(NC(=O)NCCc2cccnc2)n(C)n1` stands -3.86%; under `CCN(CC)C(=O)c1cc(-c2cccc(Cl)c2)no1`, -8.79%; under `CCc1nnc(C(C)N(C)Cc2c(C)nn(-c3ccccc3)c2C)o1` (configuration not stated), -9.85%.
Under `COCc1noc(-c2nn(-c3ccc(F)c(F)c3)c3c2CCC3)n1` stands -2.75%.
Under `Cn1ccnc1-c1noc(NCc2ccc(Cl)cc2)n1` stands -9.46%.
For `CN(Cc1nccn1C)C(=O)C1COCC(=O)N1Cc1ccccc1` (configuration not stated), the cytotoxicity at 10 µM came out at 1.01%.
With `CC(C)Cn1ncc2cc(C(=O)N(C)Cc3cccc(O)c3)cnc21`, the cytotoxicity at 10 µM was -4.67%.
Under `CSCc1cc(C(=O)NC2(C#N)CCSC2)ccc1F` (configuration not stated) stands -4.59%.
Under `CCn1ccnc1SCCn1cnc2ccsc2c1=O` stands -2.9%.
Under `Cc1nn2c(nc1=O)-c1ccccc1NC2C(=O)O` (configuration not stated) stands 5.32%; under `Cc1ccc(C(=O)Nc2ccc(N3CCCC3)cn2)cc1C`, 26.9%; under `Cc1nc(C2CCCN2CCOCC2CC2)no1` (configuration not stated), -4.56%.
For the compound `CCNc1nc(-c2cccnc2)c(-c2ccnc(NCCO)n2)s1`, the cytotoxicity at 10 µM is -13.7%.
Take `NC(=O)c1cc2c(nc1CC1CCCCO1)CCC2` (configuration not stated): the cytotoxicity at 10 µM is -5.4%.
For the compound `O=C(CN1CCOCC1)N1CCC(c2cc(N3CCCC3)ncn2)CC1`, the cytotoxicity at 10 µM was determined as 3.6%.
Next, `Cc1cc(N2Cc3cnn(CCO)c3C2)nc(-c2ccccc2)n1`: -156%; `COc1cc(C(=O)NCC2CCCN(Cc3ccco3)C2)ccn1` (configuration not stated): -3.94%; `O=C1NCC2(CCCN(C(=O)Nc3ccc4scnc4c3)CC2)O1` (configuration not stated): -5.59%.
For the compound `Cc1ccccc1CN1CCC(CNC(=O)Cn2cncn2)CC1`, the cytotoxicity at 10 µM is 3.83%.
For the compound `O=C1O[C@@H]2CN(Cc3ccccc3F)C[C@@H]2N1CCCN1CCOCC1`, the cytotoxicity at 10 µM was -4.73%.
Take `CCC(CO)N(Cc1ccccc1C)Cc1ccccc1C(=O)O` (configuration not stated): the cytotoxicity at 10 µM is -6.32%.
As to `COCC(c1ccccn1)N(C)C(=O)c1cc(-c2ccc(O)cc2)n[nH]1` (configuration not stated), the cytotoxicity at 10 µM was -4.07%.
Turning to `CSCCCN1CCC(c2nnc(Cn3ccnc3)n2C2CC2)CC1`, the cytotoxicity at 10 µM is 0.872%.
Under `CC(=O)NC1CCN(C(=O)c2cnc(COc3ccccc3)nc2O)C1` (configuration not stated) stands -5.3%; under `COc1ccc(CCNC(=O)CN2CCOCS2(=O)=O)cc1`, -2.64%; under `Cc1ccnn1CC(=O)N1CCCN(C2Cc3ccccc3C2)CC1`, -120%.
Take `CN1CCN(S(=O)(=O)N2CCCCC2CCc2ccc(O)cc2)CC1` (configuration not stated): the cytotoxicity at 10 µM is -1.94%.
For the compound `Cc1nc(N)cc(NCc2csc(N(C)C)n2)n1`, the cytotoxicity at 10 µM is -5.2%.
On to `CCCSc1ccccc1NC(=O)N1CCN(C(=O)c2ccc[nH]2)CC1`, for which the cytotoxicity at 10 µM worked out at 3.99%.
Under `CC(C)n1cnnc1CN(C)Cc1ccc(CN(C)S(C)(=O)=O)o1` stands -1.31%.
Next, `CCc1ccc2nc(C)cc(C(=O)NC[C@@H]3CCNC[C@H]3O)c2c1`: -3%.
Next, `CN1CCN(C[C@H]2CC[C@@H](Cc3ccc(CN4CCCC4)cc3)O2)CC1`: -7.32%.
With `CCC1(CO)CCCN(Cc2nccn2Cc2ccccc2)C1` (configuration not stated), the cytotoxicity at 10 µM is -7.35%.
As for `O=C(CCCN1CCCCC1)N1CCN(C(=O)c2ccc[nH]2)CC1`, the cytotoxicity at 10 µM came out at 57.8%.
As for `O=C1OCCN1C1CCN(Cc2cc3n(n2)CCCNC3)CC1`, the cytotoxicity at 10 µM worked out at 12.7%.
Take `CN(C)c1cc(N(C)Cc2cc(C(C)(C)C)n[nH]2)ncn1`: the cytotoxicity at 10 µM was -0.629%.
Consider `Cc1cccc(C)c1Oc1ncccc1CNC(=O)C1(C)CCCNC1` (configuration not stated), for which the cytotoxicity at 10 µM was determined as 0.687%.
`COc1ccc(C(=O)N2CC(c3ccncc3)C2)c(OC)c1OC`: the cytotoxicity at 10 µM is -1.86%.
Turning to `O=C(NC1CC(=O)N(C2Cc3ccccc3C2)C1)c1cnccn1` (configuration not stated), the cytotoxicity at 10 µM was 0.661%.
For the compound `Cc1ccc(NC2CCN(C(=O)c3cscn3)CC2)nn1`, the cytotoxicity at 10 µM is -8.73%.
Consider `CCN(CC)S(=O)(=O)N(C)Cc1ccc2c(c1)OCCO2`, for which the cytotoxicity at 10 µM was -7.85%.
Regarding `Cc1ccc(C(=O)NCc2cccnc2N(C)C)s1`, the cytotoxicity at 10 µM is -2.12%.
For the compound `Cc1ccc(-c2nc(C(=O)N3CCCC(C(N)=O)C3)cs2)c(C)c1` (configuration not stated), the cytotoxicity at 10 µM is -2.9%.
Regarding `COc1c(CNCCNC(=O)c2ccc(C)cc2)c(C(C)C)nn1C`, the cytotoxicity at 10 µM is -0.945%.
Under `Cc1ccc(N2CCCC(NCc3nnc4n3CCCC4)C2=O)cc1` (configuration not stated) stands -6.69%; under `Cc1ccc(C)c(OCCC(=O)N2CCCN(CC(N)=O)CC2)c1`, -8.54%.
In the case of `CCN(CC1CCCO1)C(=O)Nc1ccc(OC)c(C)c1` (configuration not stated), the cytotoxicity at 10 µM was -12.9%.
Under `C1CCCN(C2CCCN(Cc3noc(C4CC4)n3)C2)CC1` (configuration not stated) stands -8.84%; under `CCc1nc(CN(C)C2CCN(CCc3cccs3)C2)no1` (configuration not stated), -8.7%.
As to `O=C(NCC(=O)N1CCC2(CC1)OCCO2)c1ccoc1`, the cytotoxicity at 10 µM was -9.55%.
Next, `Cc1ccc(F)cc1S(=O)(=O)NCc1cccc(C(=O)N2CCCC2)c1`: -15.1%; `COc1ccccc1C(=O)N(C)Cc1nnc2ccccn12`: -2.45%.
Regarding `CCc1nc(C2CCCN(C(=O)NC3CC3)C2)no1` (configuration not stated), the cytotoxicity at 10 µM is -15.3%.
Under `O=C(NCc1cccc(N2CCCCC2=O)c1)[C@@H](O)c1ccccc1` stands -8.31%.
In the case of `Cc1cnn(CC2CCCN2C(=O)c2cn(-c3ccccc3)nc2C)c1` (configuration not stated), the cytotoxicity at 10 µM is -9.39%.
Under `O=C(N[C@H]1CN[C@H]2CCCO[C@H]21)c1ccno1` stands -6.92%; under `Cc1cc(C(=O)N2C[C@@H]3COC[C@]3(CN(C)C)C2)sc1C`, -146%; under `C[C@H]1CN(C(=O)c2ccoc2)C[C@@]12CCN(CCN(C)C)C2=O`, -1.77%.
Take `O=C(C[C@@H]1COC[C@H]2CN(C(=O)c3cccnc3)C[C@@H]12)N1CCOCC1`: the cytotoxicity at 10 µM is -105%.
For `CSCC(=O)N1C[C@@H]2CC[C@H]1CN(Cc1ccccc1)C2`, the cytotoxicity at 10 µM was -14.9%.
`Cc1cccc(CN2C[C@H]3CC[C@@H](C2)N(Cc2c(C)noc2C)C3=O)n1`: the cytotoxicity at 10 µM worked out at 0.296%.
